Laboratory results: publication PMC5808564 (ChemMedChem, 2017)
Where “and” joins values, the source holds several entries; their conditions need not be identical. Equal values may be shown once. Read-outs that look alike come from different tables or passages of the source.

What was measured:
[1] = target: recombinant T. brucei hexokinase 1 (rTbHK1) (Trypanosoma brucei, UniProt Q38C42); assay: biochemical; assay type: biochemical
IMR-90 human cells = assay: Human cell line toxicity testing; assay type: cell-based
[2] = test system: T. brucei bloodstream form (BSF) parasites (cell line 90-13, a 427 strain); assay: microbe, parasite or virus in culture; assay type: cell-based, Trypanosoma brucei; settings: for % T. brucei BSF growth inhibition (10 μM): 10 μM compound; for % T. brucei BSF growth inhibition (10 μM) / inhibition at 10 µM: BLD = below level of detection; for T. brucei BSF potency (LD50 ± SEM): 3-day growth, n ≥ 3; for inhibition at 10 µM: Trypanosoma brucei, A-427, read-out: % T. brucei BSF growth inhibition (10 μM), 10 μM compound
[3] = target: T1, human HK 4 (human glucokinase, hGlk) (Homo sapiens, UniProt P35557); assay: Specificity assay against human glucokinase; assay type: biochemical; settings: for % hGlk inhibition (10 μM): 10 μM compound, BLD = below level of detection; for inhibition at 10 µM: read-out: % hGlk inhibition (10 μM)
T1 sequence (P35557 1-465): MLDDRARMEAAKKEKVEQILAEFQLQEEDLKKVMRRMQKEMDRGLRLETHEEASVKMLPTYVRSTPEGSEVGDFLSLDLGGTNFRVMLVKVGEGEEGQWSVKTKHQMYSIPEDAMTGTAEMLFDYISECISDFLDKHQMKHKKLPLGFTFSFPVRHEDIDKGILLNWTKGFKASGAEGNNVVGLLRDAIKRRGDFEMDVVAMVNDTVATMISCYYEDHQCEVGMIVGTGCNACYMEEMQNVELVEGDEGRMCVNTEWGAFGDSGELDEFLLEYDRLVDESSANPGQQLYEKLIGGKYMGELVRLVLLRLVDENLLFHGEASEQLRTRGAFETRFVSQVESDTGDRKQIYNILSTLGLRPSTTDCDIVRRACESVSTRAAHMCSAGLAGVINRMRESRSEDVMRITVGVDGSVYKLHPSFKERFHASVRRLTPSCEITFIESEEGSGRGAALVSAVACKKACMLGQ
How it was run: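 Uses human hexokinase 4 (glucokinase; GenBank BC001890). Activity is read through a coupled reaction in which glucose-6-phosphate dehydrogenase converts the glucose-6-phosphate formed to 6-phosphogluconate. The coincident NADPH formation is followed at 340 nm.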

[4] = read-out: rTbHK1 potency (IC50 ± SEM), average of n ≥ 3 experiments
[5] = read-out: IMR90 toxicity (EC50), IMR-90 cells, 44-46 h
[6] = Homo sapiens, IMR-90, read-out: IMR90 toxicity (EC50)

SMILES	IC50 [1, 4] [µM]	EC50 (IMR-90 human cells; [5]) [µM]	% T. brucei BSF growth inhibition (10 μM) [2]	T. brucei BSF potency (LD50 ± SEM) [2]	% hGlk inhibition (10 μM) [3]	IC50 [1] [µM]	EC50 (IMR-90 human cells; [6]) [µM]	inhibition at 10 µM [2] [%]	inhibition at 10 µM [3] [%]	rTbHK1 enzymatic potency (in words) [1]	activity on whole T. brucei BSF parasites (in words) [2]
CC(C)(C)c1ccc(C(=O)Nc2cc(Cl)c(-n3cccc3)cc2C(=O)O)cc1 [Compound 4aa]	3 ± 0.2	> 25	73.6 ± 1.0%	6.9 ± 2.1 µM	15.8 ± 3.0%						
CC(C)(C)c1ccc(C(=O)Nc2cc(Cl)c(-c3ccc[nH]3)cc2C(=O)O)cc1 [Compound 4bb]						0.5 ± 0.05	> 25	57 ± 7.1	6.1 ± 0.1		
Cc1cc(C(=O)O)c(NC(=O)c2ccc(C(C)(C)C)cc2)cc1Cl [Compound 4c, 2-(4-tert-Butylbenzamido)-4-chloro-5-methylbenzoic acid]						2.7 ± 0.18	> 25	97.5 ± 0.6	12.5 ± 4.8		
CC(C)(C)c1ccc(C(=O)Nc2cc(Cl)c(-n3cccn3)cc2C(=O)O)cc1 [Compound 4cc]	2.8 ± 0.2	> 25	22.5 ± 12.3%	> 10.0 µM	8.7 ± 4.4%						
CCc1cc(C(=O)O)c(NC(=O)c2ccc(C(C)(C)C)cc2)cc1Cl [Compound 4d, 2-(4-tert-Butylbenzamido)-4-chloro-5-ethylbenzoic acid]			BLD			7.4 ± 0.15	> 25		0.7 ± 1.4		
CC(C)(C)c1ccc(C(=O)Nc2cc(Cl)c(-n3ccnc3)cc2C(=O)O)cc1 [Compound 4dd]	> 10	> 25	16.4 ± 13.3%		1.7 ± 3.2%						
CC(C)(C)c1ccc(C(=O)Nc2cc(Cl)c(C3CC3)cc2C(=O)O)cc1 [Compound 4e]	6.7 ± 0.38	> 25	43.4 ± 16.8%		BLD						
CC(C)(C)c1ccc(C(=O)Nc2cc(Cl)c(-c3nnn[nH]3)cc2C(=O)O)cc1 [Compound 4ee]			BLD			0.14 ± 0.002	> 25		1.6 ± 0.5		
Cn1nnc(-c2cc(C(=O)O)c(NC(=O)c3ccc(C(C)(C)C)cc3)cc2Cl)n1 [Compound 4ff]	> 10	> 25	BLD		14.0 ± 4.1%					lacked enzymatic potency	failed to inhibit BSF parasite growth
Cc1ccc(-c2cc(C(=O)O)c(NC(=O)c3ccc(C(C)(C)C)cc3)cc2Cl)cc1 [Compound 4g]	2.78 ± 0.03	> 25	81.4 ± 5.6%	3.2 ± 1.6 µM	15.7 ± 3.0%						
Cc1ccccc1-c1cc(C(=O)O)c(NC(=O)c2ccc(C(C)(C)C)cc2)cc1Cl [Compound 4h]		> 25	65.2 ± 0.2%		16.6 ± 2.3%						
COc1ccc(-c2cc(C(=O)O)c(NC(=O)c3ccc(C(C)(C)C)cc3)cc2Cl)cc1 [Compound 4i]	1.72 ± 0.09	> 25	82.5 ± 7.1%	3.1 ± 0.2 µM	22.2 ± 1.6%						
COc1cccc(-c2cc(C(=O)O)c(NC(=O)c3ccc(C(C)(C)C)cc3)cc2Cl)c1 [Compound 4j]	0.88 ± 0.01	> 25	92.2 ± 2.9%	1.5 µM and 1.5 ± 0.3 µM	13.8 ± 1.9%						
COc1ccccc1-c1cc(C(=O)O)c(NC(=O)c2ccc(C(C)(C)C)cc2)cc1Cl [Compound 4k]	4.6 ± 0.32	> 25	90.7 ± 0.9%	2.0 ± 0.2 µM	18.8 ± 2.4%						
CC(C)(C)c1ccc(C(=O)Nc2cc(Cl)c(-c3cccnc3)cc2C(=O)O)cc1 [Compound 4t]		> 25	57.7 ± 14.2%		16.7 ± 1.2%						
